High-throughput results (PubChem)
This is a sample that favours compounds with a hit; in the whole collection about 5.9% have one here.
Phagocyt inh = inhibitors of macrophage phagocytosis, primary screen, imaging, J774A.1 cells, IgG beads; J774A.1 macrophage IgG-bead phagocytosis; inhibition, % at 5 µM; 110,000 compounds, 0.07% hits;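 active means inhibition above the mean of the plate negative controls plus 5 SD, cut at about 13% in these data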;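 further: phagocytic index as fraction of beads internalized from green versus red external bead signal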
Pyk2 oligo antag = antagonists of Pyk2 self-association, primary screen, Q293 cells, FERM NanoBiT luminescence, HTS | Protein-tyrosine kinase 2-beta (Homo sapiens), Q14289 | 99,000 compounds, 0.83% hits | stronger effect = lower value | z-score (the deposit names both 25 µM and 10 µM);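 active means Z-score of -3 or lower, scaled per plate to the spread of control and sample wells; inactive means z-score above -3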;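 further: negative z-score means lost luminescence so less FERM oligomerization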
Cav32 inh = Cav3.2 calcium influx blockers – cell-based, Fluo-4 calcium fluorescence, FDSS, MLSMR library, primary screen. 100,000 compounds, 4% hits. B-score at 10 µM. Cav3.2-expressing cells; stronger effect = lower value;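 active means single-dose well whose peak fluorescence ratio is a statistical outlier from its plate by either plate-standardised score or position-corrected B-score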
Target sequence (O95180 whole entry, looked up): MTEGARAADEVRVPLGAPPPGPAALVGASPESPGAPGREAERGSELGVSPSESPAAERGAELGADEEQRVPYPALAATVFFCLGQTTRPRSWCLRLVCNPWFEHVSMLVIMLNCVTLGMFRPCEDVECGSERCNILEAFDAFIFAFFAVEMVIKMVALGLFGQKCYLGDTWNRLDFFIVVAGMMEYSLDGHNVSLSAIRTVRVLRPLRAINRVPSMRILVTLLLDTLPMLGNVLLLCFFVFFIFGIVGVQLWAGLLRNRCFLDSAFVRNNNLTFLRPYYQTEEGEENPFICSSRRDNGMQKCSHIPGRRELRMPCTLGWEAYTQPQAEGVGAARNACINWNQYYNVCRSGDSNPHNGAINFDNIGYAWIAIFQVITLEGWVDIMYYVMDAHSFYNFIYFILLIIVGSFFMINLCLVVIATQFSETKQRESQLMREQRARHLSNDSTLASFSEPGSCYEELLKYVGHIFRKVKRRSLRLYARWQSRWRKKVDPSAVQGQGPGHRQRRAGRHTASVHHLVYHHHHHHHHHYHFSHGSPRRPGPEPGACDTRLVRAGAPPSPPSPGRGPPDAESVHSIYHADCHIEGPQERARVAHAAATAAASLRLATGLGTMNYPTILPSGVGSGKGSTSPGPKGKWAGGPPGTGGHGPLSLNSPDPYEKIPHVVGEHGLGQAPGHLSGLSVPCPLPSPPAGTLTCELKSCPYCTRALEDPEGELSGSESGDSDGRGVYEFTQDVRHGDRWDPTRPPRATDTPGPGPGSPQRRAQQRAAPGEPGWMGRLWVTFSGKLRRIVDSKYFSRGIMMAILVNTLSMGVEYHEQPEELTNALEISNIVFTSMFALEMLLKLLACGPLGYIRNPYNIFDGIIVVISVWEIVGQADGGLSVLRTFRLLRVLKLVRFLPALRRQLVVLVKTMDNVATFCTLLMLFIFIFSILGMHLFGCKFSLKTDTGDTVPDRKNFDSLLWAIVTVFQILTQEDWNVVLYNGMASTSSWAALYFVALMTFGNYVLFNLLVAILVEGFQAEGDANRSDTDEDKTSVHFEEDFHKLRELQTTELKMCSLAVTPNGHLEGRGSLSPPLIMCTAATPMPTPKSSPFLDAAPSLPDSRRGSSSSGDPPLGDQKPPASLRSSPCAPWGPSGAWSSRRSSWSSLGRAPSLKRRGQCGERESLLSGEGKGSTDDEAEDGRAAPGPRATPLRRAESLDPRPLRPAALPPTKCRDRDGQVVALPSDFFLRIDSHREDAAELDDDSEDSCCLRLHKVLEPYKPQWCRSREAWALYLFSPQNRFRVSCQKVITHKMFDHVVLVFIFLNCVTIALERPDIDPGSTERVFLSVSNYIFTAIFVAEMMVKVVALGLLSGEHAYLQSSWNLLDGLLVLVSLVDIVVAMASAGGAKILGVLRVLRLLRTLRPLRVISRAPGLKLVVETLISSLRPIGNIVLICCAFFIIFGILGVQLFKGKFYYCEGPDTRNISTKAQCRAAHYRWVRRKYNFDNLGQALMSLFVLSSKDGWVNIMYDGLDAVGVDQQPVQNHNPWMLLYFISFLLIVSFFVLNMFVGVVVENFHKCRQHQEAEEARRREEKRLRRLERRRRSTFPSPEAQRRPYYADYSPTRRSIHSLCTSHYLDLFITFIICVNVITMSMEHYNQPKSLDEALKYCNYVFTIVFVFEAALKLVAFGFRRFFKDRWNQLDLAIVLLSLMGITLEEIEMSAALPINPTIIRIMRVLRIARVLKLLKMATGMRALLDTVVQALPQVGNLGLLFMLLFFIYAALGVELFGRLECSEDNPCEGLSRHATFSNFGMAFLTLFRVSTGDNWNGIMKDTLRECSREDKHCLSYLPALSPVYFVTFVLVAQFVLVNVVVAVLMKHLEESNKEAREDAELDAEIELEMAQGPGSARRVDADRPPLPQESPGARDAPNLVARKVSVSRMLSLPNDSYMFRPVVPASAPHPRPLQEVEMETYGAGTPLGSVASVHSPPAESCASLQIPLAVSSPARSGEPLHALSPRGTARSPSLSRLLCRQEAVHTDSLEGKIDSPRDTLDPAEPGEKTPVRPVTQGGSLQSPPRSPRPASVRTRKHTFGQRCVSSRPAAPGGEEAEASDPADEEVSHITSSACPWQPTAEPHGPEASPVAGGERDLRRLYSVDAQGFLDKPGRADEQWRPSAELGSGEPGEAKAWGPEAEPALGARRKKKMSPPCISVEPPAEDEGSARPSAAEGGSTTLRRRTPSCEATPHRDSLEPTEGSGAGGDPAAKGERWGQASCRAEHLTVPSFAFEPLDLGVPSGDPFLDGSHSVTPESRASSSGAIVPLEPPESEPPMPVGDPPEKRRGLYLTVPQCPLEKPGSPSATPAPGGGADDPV
Measles CPE = compounds protecting cells from measles virus cytopathic effect, primary screen, measles RdRp inhibitor project, single point, MLSMR library, absorbance; Measles virus-infected cells, CPE protection; protection (pct of control), % at 4 µM; 140,000 compounds, 1.5% hits; in the data active means protection mostly above about 24%, no sharp cut-off; inactive means mostly below about 26%
DAT uptake mod = changed hDAT dopamine uptake under cocaine IC80, either direction, primary screen, cocaine antagonist project, cell-based, LLC-PK1 hDAT, [14C]-dopamine uptake, MLSMR | Sodium-dependent dopamine transporter (Homo sapiens), Q01959 | B-score at 10 µM | AID 449768, 2010 | LLC-PK1 hDAT cells, [14C]-dopamine uptake with cocaine IC80; actives deviate in either direction | 110,000 compounds, 1.3% hits;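 active means Z score or B-score, a plate-position-corrected score, falls beyond the plate's 99.7% confidence bounds, in either direction; inactive means both scores lie inside the 99.7% bounds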
Rev-RRE block = HIV-1 Rev-RRE binding inhibitors, primary screen, biochemical, FRET, protein-RNA interaction. P05866. Rev peptide-RRE RNA binding. inhibition, % at 8 µM. 97,000 compounds, 0.79% hits. AID 704, 2007;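 active means inhibition above the screen-wide mean plus 3 SD, cut at about 35% in these data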
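Material: labelled RRE RNA duplex and labelled Rev peptide / Buffer or medium: HEPES pH 7.5 salt buffer with EDTA / Compound dosing: single point, 8 µM final nominal compound concentration / Benchmarks: DMSO low control, neomycin B high control / Timing: 5 min preincubation and 15 min binding, 25 °C / Technique: FRET fluorescence readout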
Large screens that a line does not name were inactive; [ ] = another dose, or the depositor's remark.

Cc1nc2c(n1C1CCCCC1)C(=O)c1ccccc1C2=O	none (no result: Phagocyt inh, Cav32 inh, DAT uptake mod)
CCOc1ccccc1NC(=O)CCCN1C(=S)NC(C)(C)CC1C (stereo not given)	none (no result: Pyk2 oligo antag, Cav32 inh, DAT uptake mod, Rev-RRE block)
O=C(OCC#CCSc1nnc(-c2cccc3ccccc23)o1)c1cccs1	Cav32 inh -4.7
O=C(Nc1ccccc1C(=O)Nc1ccc2c(c1)OCO2)c1ccco1	Measles CPE 25
CCc1ccc(C(=O)CN2C(=O)NC(C)(CCc3ccccc3)C2=O)cc1 (stereo not given)	none (no result: Pyk2 oligo antag, Cav32 inh, Measles CPE, DAT uptake mod, Rev-RRE block)
CN(C)S(=O)(=O)N1CCN(C(=O)c2ccccc2)CC1	DAT uptake mod -4.5
CCN(CC)c1ccc(NC(=O)CSc2nc3ccccc3c(=O)n2-c2cc(S(=O)(=O)N(C)C)ccc2C)cc1	none (no result: Pyk2 oligo antag, Cav32 inh, DAT uptake mod, Rev-RRE block)
C=CCN1C(=O)/C(=C/c2ccc(N(C)C)cc2)S/C1=N\c1nnc(CC)s1	Rev-RRE block 131.5[fluorescence artefact?] (no result: Pyk2 oligo antag, Cav32 inh, DAT uptake mod)
Cc1ccc(C(CCN(Cc2ccccc2)C(=O)c2ccco2)c2ccco2)cc1 (stereo not given)	none (no result: Phagocyt inh, Pyk2 oligo antag, Cav32 inh, DAT uptake mod, Rev-RRE block)
CCn1c(-c2ccccc2Cl)nn(CC(=O)Nc2ccccc2C)c1=S	none
COc1ccc2oc(=O)c(C(C)=O)cc2c1	Measles CPE 42
CN(C)/C=N/c1cc(=O)[nH]c(=O)n1C	none (no result: Phagocyt inh, Pyk2 oligo antag, Rev-RRE block)
CN(C)c1ccc(-c2cc([C@H]3[C@@H]4C=CCC[C@@]4(C)C(=O)N3Cc3ccccc3)ccc2F)cc1	none (no result: Phagocyt inh, Pyk2 oligo antag, Measles CPE, Rev-RRE block)
COc1ccc(OCCCC(=O)NCCc2ccc(OC)c(OC)c2)cc1	none (no result: Pyk2 oligo antag, Cav32 inh, DAT uptake mod, Rev-RRE block)
Cc1nnsc1NC(=O)OCc1ccc(C(F)(F)F)cc1	none (no result: Phagocyt inh)
CC(=O)NC(Cc1ccccc1)C(=O)OCC(=O)c1ccc(Cl)cc1 (stereo not given)	none (no result: Pyk2 oligo antag, Cav32 inh, DAT uptake mod, Rev-RRE block)
COc1cc2cc(C(c3nnnn3C3CCCC3)N3CCCCC3)c(=O)[nH]c2cc1OC (stereo not given)	none
COc1ccccc1NC(=O)CN1CCN(CC(=O)Nc2ccc3c(c2)OCCO3)CC1	DAT uptake mod 3.1
Cc1ccc(C(=O)OCC(=O)c2c[nH]c3ccccc23)cc1S(=O)(=O)N1CCCCC1	none (no result: Pyk2 oligo antag, Cav32 inh, DAT uptake mod, Rev-RRE block)
Brc1ccc(C2=CC(c3cccs3)n3ncnc3N2)cc1 (stereo not given)	Pyk2 oligo antag -3.5, Cav32 inh -5.5, Rev-RRE block 135[fluorescence artefact?] (no result: Phagocyt inh)
CCCc1cc(=O)oc2c3c(c4c(c12)OC(C)(C)C=C4)OC(C)C(C)C3O (stereo not given)	Cav32 inh -6.8 (no result: Phagocyt inh, Pyk2 oligo antag, Measles CPE, Rev-RRE block)
Cc1ccc(/C=N/NC(=O)c2cc(C3CC3)nc3ccccc23)o1	none (no result: Phagocyt inh, Cav32 inh, DAT uptake mod, Rev-RRE block)
COc1cc(-c2c(C#N)c(N)nc3c2c(C)nn3-c2ccc(C)c(C)c2)cc(OC)c1OC	Pyk2 oligo antag -3.4, Cav32 inh -4.8 (no result: Rev-RRE block)
COc1ccc(C(=O)Cc2ccc(OC)c(OC)c2)c(OC)c1	Measles CPE 61 (no result: Phagocyt inh)
Cc1nn(-c2ccccc2)c(N2CCCCC2)c1/C=N/O	Measles CPE 54 (no result: Phagocyt inh, Cav32 inh)
CCOC(=O)C1=C(O)/C(=C/c2cn(CC(=O)NCC3CCCO3)c3ccccc23)SC1=Nc1ccc(C)cc1 (stereo not given)	Rev-RRE block 41 (no result: Phagocyt inh, Measles CPE)
Cc1cc(C(=O)CSc2nnc(C3COc4ccccc4O3)n2C)c(C)n1-c1ccc(F)cc1 (stereo not given)	Cav32 inh -7.9
COC(=O)c1ccc(CSc2nc3c(cnn3-c3ccc(C)c(C)c3)c(=O)[nH]2)o1	Measles CPE 30 (no result: Phagocyt inh)
Cc1ccc(S(=O)(=O)NCCOc2nc(N3CCOCC3)nc(N3CCOCC3)n2)cc1	Measles CPE 63
COc1ccc(C2SCCN2S(=O)(=O)c2ccc(NC(C)=O)cc2)cc1 (stereo not given)	none
CC(/C=N/NC(=O)c1cc(-c2cccnc2)nc2c1c(C)nn2-c1ccccc1)=C\c1ccccc1	none (no result: Pyk2 oligo antag, Cav32 inh, DAT uptake mod, Rev-RRE block)
O=S(=O)(NC1CC2CCC1C2)c1ccc(Br)s1 (stereo not given)	Cav32 inh -4.87
N#Cc1c2c(c[nH]c1=O)CCN2Cc1ccccc1	Measles CPE 44 (no result: Phagocyt inh)
CCN(CC)c1ccc2cc(C(=O)Nc3ccccn3)c(=O)oc2c1	none (no result: Rev-RRE block)
CC(/C=N\NC(=O)c1cccnc1)c1ccccc1 (stereo not given)	none (no result: Phagocyt inh, Measles CPE)
COc1ccc(-c2nc(NC(=O)c3n[nH]c(=O)c4ccccc34)sc2C)cc1	none (no result: Pyk2 oligo antag, Cav32 inh, DAT uptake mod, Rev-RRE block)
COc1cc(/C=C2\SC(c3ccc(C)cc3)=NC2=O)cc(OC)c1O	Rev-RRE block 50.2[fluorescence artefact?]
Cn1c(SCc2c(F)cccc2Cl)nnc1-c1cccs1	DAT uptake mod 2.3
CCCC(=O)Nc1ccc(NC(=O)c2ccco2)cn1	none
COC(C/C=C/C(=O)[C@H](C)OCc1ccccc1)OC	none (no result: Phagocyt inh, Pyk2 oligo antag, Measles CPE, Rev-RRE block)
COCCNc1nc(-c2cc(C(=O)Nc3ccccc3)on2)cc(C(C)C)n1	none (no result: Phagocyt inh, Pyk2 oligo antag, Measles CPE, Rev-RRE block)
CC1=C(C(=O)Nc2ccc([N+](=O)[O-])cc2)C(c2cccc(C(F)(F)F)c2)NC(=S)N1c1ccccc1 (stereo not given)	Cav32 inh -6.7
Cc1cc(NC(=O)c2cc(C(C)C)on2)nn1Cc1ccc(Cl)cc1	Cav32 inh -7.1 (no result: Pyk2 oligo antag)
CCOC(=O)c1ccccc1NS(=O)(=O)c1ccccc1F	Measles CPE 33
CNc1nc2[nH]c(=O)c3c(c2s1)OC(N)=C(C#N)C3c1ccccc1 (stereo not given)	none (no result: Phagocyt inh, Pyk2 oligo antag, Cav32 inh, DAT uptake mod, Rev-RRE block)
COc1cc(NC(=O)Cc2cccs2)cc(OC)c1	Measles CPE 34
O=C(NC(=S)N1CCN(c2c(Cl)cccc2[N+](=O)[O-])CC1)c1cccs1	Cav32 inh -4.3
Cc1cccc(N2C(=O)c3cccc4c(N(C)CCO)ccc(c34)C2=O)c1	Rev-RRE block 128.7[fluorescence artefact?] (no result: Cav32 inh)
CSc1nsc(SCC(=O)Nc2ccc(Br)cn2)n1	none
CC(C)Nc1nc(NC(C)C)nc(NS(=O)(=O)c2ccc(N)cc2)n1	Measles CPE 30 (no result: Phagocyt inh)
